Assay results of several laboratories.
Lines come from different studies, so protocols differ.
Target: Calcium/calmodulin-dependent protein kinase kinase 1 (CAMKK1, Homo sapiens, UniProt Q8N5S9)

SMILES	assay	conditions	endpoint	value
O=c1[nH]c2ccccc2n1C1CCN(Cc2ccc(-c3[nH]c4cc5ncnc5cc4nc3-c3ccccc3)cc2)CC1	cell-free assay	0.5 µM	remaining signal	117%
Cn1cncc1[C@](O)(COc1ccc(C#N)cc1-c1ccc(OC(F)(F)F)cc1)c1ccc(C#N)cc1	cell-free assay, competition with immobilised ligand	1 µM	remaining binding	77%
COc1ncccc1-c1cnn2ccc(N3CCN(C(=O)OC(C)C)CC3)nc12	binding, competition with immobilised ligand	1 µM	remaining binding	77%
Nc1ncc(-c2nc(N3CCOCC3)nc(N3CCOCC3)n2)c(C(F)F)n1	binding, competition with immobilised ligand	10 µM	remaining binding	70%
N#CC1(c2ccccn2)CCN(Cc2cc(C(=O)O)c(=O)n3ccccc23)CC1	cell-free assay, competition with immobilised ligand	1 µM	remaining binding	100%
CC(C)(C)c1cc(C=C(C#N)C#N)cc(Br)c1O	enzyme activity, inhibitor	0.5 µM	remaining activity	120%
Cn1cc(-c2cccc(N3CCc4c(sc5c4CC(C)(C)C5)C3=O)c2CO)cc(Nc2ccncn2)c1=O	enzyme activity, inhibitor	1 µM	inhibition	4%
Cc1nn(C)cc1-c1nc2c(N3CCN(Cc4ccc(Cl)cc4)CC3)c(Cl)cnc2[nH]1	binding, competition with immobilised ligand	1 µM	remaining binding	100%
